≈ marks a conversion by molar mass, not a printed value. Counter-ions that a name gives are not always drawn.
What was measured:
[1] = test system: influenza A/PR/8/34 (H1N1) virus; type: cell-based
MDCK cells [2] = assay: Cytotoxicity assay; type: cell-based; settings: 48 h, MTT; for NCTC (EC50): NCTC was selected as EC50 (HA test)
Procedure, shortened: (§1)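 MDCK cells seeded at 3×10^4/well in 10% FBS and grown 24 h at 37 °C to semi-confluency. Exposed 48 h to twofold dilutions of test compound (2.5 to 0.001 mg/ml), 4 wells per dilution. MTT for 2–3 h at 37 °C in the dark, formazan dissolved in DMSO, OD read at 540 nm, viability taken as % of untreated control. CC50 read from dose-response curves.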

[3] = target: virus surface HA glycoprotein (Influenza A virus, UniProt P03452); assay: Hemagglutination inhibition assay; type: biochemical; settings: twofold dilutions from CC50, 4 HA unit of virus, 1% cRBC
MDCK cells [4] = type: cell-based
[5] = Critical micelle concentration; type: physicochemical
[6] = test system: H1N1-induced apoptosis in MDCK cells; type: cell-based
Cytotoxicity assay = type: cell-based; settings: dog, MDCK cells
Procedure, shortened: as §1

Chain of virus surface HA glycoprotein (P03452 18-342 limits assumed): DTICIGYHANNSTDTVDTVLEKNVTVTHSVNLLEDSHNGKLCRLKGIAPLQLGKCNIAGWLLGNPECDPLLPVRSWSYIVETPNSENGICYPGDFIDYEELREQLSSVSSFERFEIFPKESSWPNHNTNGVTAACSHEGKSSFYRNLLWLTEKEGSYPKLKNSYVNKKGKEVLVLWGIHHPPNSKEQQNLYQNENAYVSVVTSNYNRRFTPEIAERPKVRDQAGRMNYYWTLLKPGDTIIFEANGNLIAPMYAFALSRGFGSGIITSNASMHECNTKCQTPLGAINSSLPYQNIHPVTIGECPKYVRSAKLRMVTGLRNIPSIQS
Chain of virus surface HA glycoprotein (P03452 344-565 limits assumed): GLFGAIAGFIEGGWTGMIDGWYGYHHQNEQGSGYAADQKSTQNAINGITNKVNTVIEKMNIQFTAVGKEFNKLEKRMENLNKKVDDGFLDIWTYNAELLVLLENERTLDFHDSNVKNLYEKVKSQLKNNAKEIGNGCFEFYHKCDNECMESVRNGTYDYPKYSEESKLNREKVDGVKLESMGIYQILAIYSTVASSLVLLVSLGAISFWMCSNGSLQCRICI

SMILES | Log HA decrement (mean ± SD), Co-pen [1] [logs] | CC50 (MDCK cells [2]) [µg/mL] | NCTC (EC50) (MDCK cells [2]) [µg/mL] | CMC (critical micelle concentration) [5] | Apoptosis evaluation (%), Q4 healthy cells [6] [%] | other results
CCC(CC)O[C@@H]1C=C(C(=O)O)C[C@H](N)[C@H]1NC(C)=O [Ose, oseltamivir carboxylate, reference compound] | 8 | 788.5 ± 6.0 (≈ 2770 µM) | 394.2 ± 0.0 | – | – | Log HA decrement (mean ± SD), Post-pen [1]: 8 logs; Log HA decrement (mean ± SD), Pre-pen [1]: 8 logs; Dilution to give HI + [3]: 1st
CCCCCCCCCCCC[N+](C)(C)CCCCCCCCCC[N+](C)(C)CCCCCCCCCCCC.[Br-].[Br-] [GSC, Decamethylene-1,10-bis(N,N-dimethyl-N-dodecylammonium bromide)] | 6.5 | 4.0 ± 0.0 | 1.2 ± 0.6 | 0.63 | 37.50 | Log HA decrement (mean ± SD), Pre-pen [1]: 4.5 logs; Apoptosis evaluation (%), Q4 healthy cells (MDCK cells [4]): 37.500 ± 9.900%
CCCCCCCCCCCCCCCC[N+](C)(C)CCCCCCCCCCCC[N+](C)(C)CCCCCCCCCCCCCCCC.[Br-].[Br-] [GSG, Dodecamethylene-1,12-bis(N,N-dimethyl-N-hexadecylammonium bromide)] | – | 11.9 ± 0.0 | 1.7 ± 1.3 | 0.022 | 70.10 | –
CCCCCCCCCCCCCCCCCC[N+](C)(C)Cc1ccc(C[N+](C)(C)CCCCCCCCCCCCCCCCCC)cc1.[Br-].[Br-] [GSK, 1,4-phenylene-bis(methylene) bis (N,N-dimethyl-N-octadecylammonium bromide)] | – | 1229.2 ± 0.0 | 307.3 ± 0.0 | 0.29 | – | –
CCCCCCCCCCCCCCCC[N+](C)(C)Cc1ccc(C[N+](C)(C)CCCCCCCCCCCCCCCC)cc1.[Br-].[Br-] [GSH, 1,4-phenylene-bis(methylene)bis (N,N-dimethyl-N-hexadecylammonium bromide)] | – | 522.2 ± 0.0 | 36.7 ± 28.6 | 0.48 | 68.05 | –
CCCCCCCCCCCC[N+](C)(C)CCCNCCC[N+](C)(C)CCCCCCCCCCCC.[Br-].[Br-] [GSB, 4-aza-1,7-heptane-bis(N,N-dimethyl-N-dodecylammonium bromide)] | – | 1.9 ± 0.1 | 0.7 ± 0.3 | 1.047 | – | Apoptosis evaluation (%), Q2 late apoptosis [6]: 49.50%
CCCCCCCCCCCC[N+](C)(C)CCOCC[N+](C)(C)CCCCCCCCCCCC.[Br-].[Br-] [GSD, 3-oxa-1,5-pentane-bis(N,N-dimethyl-N-dodecylammonium bromide)] | – | 4.9 ± 0.1 | 1.7 ± 0.6 | 1.047 | – | Log HA decrement (mean ± SD), Post-pen [1]: 5.5 logs; Apoptosis evaluation (%), Q2 late apoptosis [6]: 46.70%
CCCCCCCCCCCCCCCC[N+](C)(C)CCCCCC[N+](C)(C)CCCCCCCCCCCCCCCC.[Br-].[Br-] [GSA, Hexamethylene-1,6-bis(N,N-dimethyl-N-hexadecylammonium bromide)] | 6.5 | 7.7 ± 0.0 | 2.6 ± 1.7 | 0.034 | 54.85 | –
NC12CC3CC(CC(C3)C1)C2 [Ama, amantadine hydrochloride, reference compound] | 7 | – | – | – | – | CC50 at 48 h (Cytotoxicity assay): 197 ± 1.5 µg/mL; EC50 at 48 h (Cytotoxicity assay): 98.5 µg/mL
CCCCCCCCCCCCCCCCCC[N+](C)(C)CCCCCCCCCCCC[N+](C)(C)CCCCCCCCCCCCCCCCCC.[Br-].[Br-] [GSJ, Dodecamethylene-1, 12-bis (N, N-dimethyl-N-octadecylammonium bromide)] | – | 48.6 ± 0.0 | 0.6 ± 0.2 | 0.0331 | 68.75 | –
CCCCCCCCCCCCCCCC[N+](C)(C)CCCCCCCCCC[N+](C)(C)CCCCCCCCCCCCCCCC.[Br-].[Br-] [GSF, Decamethylene-1,10-bis(N,N-dimethyl-N-hexadecylammonium bromide)] | – | 8.8 ± 0.0 | 1.7 ± 0.5 | 0.032 | 70.50 | Apoptosis evaluation (%), Q4 healthy cells (MDCK cells [4]): 82.950 ± 8.132%
CCCCCCCCCCCCCCCCCC[N+](C)(C)CCCCCCCCCC[N+](C)(C)CCCCCCCCCCCCCCCCCC.[Br-].[Br-] [GSI, Decamethylene-1,10-bis(N,N-dimethyl-N-octadecylammonium bromide)] | – | 16.4 ± 0.0 | 2.6 ± 1.5 | 0.0213 | 77.90 | Apoptosis evaluation (%), Q4 healthy cells (MDCK cells [4]): 84.850 ± 1.202%
CCCCCCCCCCCC[N+](C)(C)CCCCCC[N+](C)(C)CCCCCCCCCCCC.[Br-].[Br-] [GSE, Hexamethylene-1,6-bis (N,N-dimethyl-N-dodecylammonium bromide)] | – | 3.4 ± 0.0 | 0.9 ± 0.5 | 0.98 | – | Apoptosis evaluation (%), Q3 early apoptosis [6]: 54.10%

Source: publication PMC10088587 (Archives of Microbiology, 2023)
